Screening results (PubChem BioAssay)
This excerpt belongs to a sample that is enriched for hits.
697 NFkB inh: lowers PMA/ionomycin-induced NF-kB signal in 697 B cells; 697 B-cell NF-kB luciferase reporter, 16 h; inhibition, % at 4 µM; 0.33% of 330,000 active; AID 435022; in the data active = inhibition above about 35%
UPR XBP1 act: adaptive UPR (XBP1) activation. activation, % at 20 µM. CHO-XBP1 luciferase reporter, IRE1-XBP1 UPR activation, luminescence; percent of tunicamycin response, DMSO as zero. 0.33% of 330,000 active;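 active = versus positive control, 20 µM dose yields 30% or more activation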
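Signal: luciferase luminescence; Assay system: CHO-XBP1 luciferase reporter cells; Amount: one thousand reporter cells per well; Dosing: 20 µM single concentration, DMSO 1%; Benchmarks: high control tunicamycin 10 µg/mL final, low control DMSO vehicle only; Schedule: 6 h compound exposure at 37 °C, 5% CO2; Evaluation: percent activation relative to tunicamycin reference.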
Jurkat NFkB inh: inhibitors of the PMA/ionomycin-induced NF-kB reporter in Jurkat cells | PMA/ionomycin-induced NF-kB luciferase reporter, luminescence | inhibition, % at 4 µM | 0.53% of 330,000 active; in the data active = inhibition above about 50%
CHOP UPR activ: activators of apoptotic arm of unfolded protein response (CHOP); CHO-CHOP luciferase reporter, UPR activation, luminescence; percent of tunicamycin response over DMSO baseline; activation, % at 10 µM; 0.34% of 330,000 active; AID 449763;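 active = at 10 µM dose, activation of 40% or more, normalized to positive control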
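Test system: CHO-CHOP cells, stable luciferase reporter of PERK-eIF2a-CHOP signalling | Quantity: 500 CHO-CHOP cells per well | Buffer or medium: F12 plus 10% serum | Compound dosing: 10 µM single point, 0.5% DMSO | Schedule: 6 h compound treatment, 37 °C | Signal: Luciferase luminescence | Control set: Tunicamycin high control, DMSO low control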
CHOP inh: blocks CHOP induction under ER stress; AID 2732; 3.8% of 220,000 active; inhibition, % at 10 µM; CHO-K1 CHOP-promoter luciferase, tunicamycin-induced, 15-18 h;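 active = compounds that reduced the stress-induced luciferase reporter signal by more than about 70% of percent inhibition, limit read from the data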
CHOP confirm: confirmation of CHOP induction inhibitors. inhibition, % at 10 µM. 45% of 2,100 active. shares compounds with CHOP inh. CHO-CHOP promoter luciferase reporter, tunicamycin-induced, luminescence;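 active = mean of three repeat readings of reporter signal inhibition above a set limit, cut at about 70% in these data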
Numbers stand for hits; - = inactive; . = no result given.

SMILES	697 NFkB inh	UPR XBP1 act	Jurkat NFkB inh	CHOP UPR activ	CHOP inh	CHOP confirm
Cc1cccc(C(=O)NC(=S)NNC(=O)c2ccc(Cl)cc2)c1	.	.	.	.	107	-
Cc1cc(C(=O)N/N=C/c2cc(Br)ccc2OC(=O)c2ccccc2Cl)n[nH]1	-	-	-	-	99	-
COc1ccc(N2C(=O)CC(Sc3nc4ccccc4s3)C2=O)cc1 (configuration not stated)	-	-	-	-	-	.
O=C(CCCc1c[nH]c2ccccc12)NCc1ccccc1F	-	-	-	-	.	.
COc1ccccc1OCC(=O)NC1CC(C)(C)NC(C)(C)C1	-	-	-	-	.	.
O=C(Nc1ccccc1F)c1coc(=O)c(Br)c1	-	-	-	-	-	.
CC(C)c1ccc(NCCC(=O)c2cccs2)cc1	-	-	-	-	-	.
Cc1nn(Cc2ccccc2)c(Cl)c1/C=C/C(=O)OCC(=O)NC(C)C(C)C (configuration not stated)	-	-	-	-	-	.
Cc1cccc(-c2onc3ccc(C4(C)OCCO4)cc23)c1	-	-	-	-	106	-
Cc1cccc(C(=O)NC(=S)NNC(=O)c2cccs2)c1	-	-	-	-	-	.
Cc1ccc(/C=N/NC(=O)CSCc2ccc(Cl)cc2)cc1	-	-	-	-	110.5	88.9
Cc1ccccc1C(=O)Nc1ccc(C(=O)NNC(=O)CCCOc2ccc(Cl)cc2Cl)cc1	-	-	-	-	112.5	-
Cn1c2ccccc2c(=O)c2c(=O)n(C3CCCCCC3)c(C3CCCCC3)nc21	.	.	.	.	105	122
CCC(CC)c1nnc(NC(=O)c2c(C)nn(Cc3ccccc3Cl)c2C)s1	-	-	-	-	105.0	89.9
CCOc1ccc(OCCC(=O)N(CC)CC(=O)NCc2ccc(Cl)cc2)cc1	-	-	-	-	.	.
CN(Cc1ccccc1)C(=O)CCS(=O)(=O)c1ccc2c(c1)NC(=O)CS2	-	-	-	-	.	.
COC(=O)c1cc2occc2n1Cc1c(F)cccc1Cl	.	.	.	.	-	.
CC(=O)c1cccc(NS(=O)(=O)c2ccc(-c3cnc(C4CC4)o3)cc2)c1	-	-	-	-	.	.
CCOc1ccc(C(=O)Nc2nnc(NC(=S)Nc3ccccc3)s2)cc1	-	-	-	-	-	.
Cc1ccc(C(C(=O)NC2CCCCC2)N(C(=O)Cc2c[nH]c3ccccc23)c2ccccc2C)o1 (configuration not stated)	-	-	-	-	100	86
NC(=O)CC(NC(=O)Cc1cccc2ccccc12)c1ccc(NCc2ccc(F)cc2)c([N+](=O)[O-])c1 (configuration not stated)	-	-	-	-	105	108
O=C(NC1CCCC1)C1CCN(C(=O)c2cc(Cl)ccc2Cl)CC1	-	-	-	-	.	.
O=C(CC1CCCC1)N1CCN(S(=O)(=O)c2ccccc2)CC1	-	-	-	-	.	.
Cc1ccc(Cl)cc1NC1=C/C(=N\S(=O)(=O)c2cccs2)c2ccccc2C1=O	-	-	-	-	109	116
NC(=O)c1cc(-c2ccccc2)nc(N2CCCCCC2)n1	-	-	-	-	103.0	107.6
SMILES	697 NFkB inh	UPR XBP1 act	Jurkat NFkB inh	CHOP UPR activ	CHOP inh	CHOP confirm
O=C1C=C(c2ccc3c(c2)OCO3)C[C@@H](c2ccc3c(c2)OCO3)C1	-	-	-	-	.	.
Cc1cc(C(=O)NC2CCCc3c2cnn3-c2ccccc2F)nc(C)n1 (configuration not stated)	-	-	-	-	.	.
COc1ccc(/C=N/NC(=O)CCn2c3ccccc3c3ccccc32)cc1O	-	-	-	-	-	.
O=C(COc1ccc(Cl)cc1Cl)NCCC1=CCCCC1	-	-	-	-	107.2	115.1
Cc1ccccc1N1C(=O)CC(Sc2nnc(-c3ccccc3)o2)C1=O (configuration not stated)	-	-	-	-	108	-
CC1(c2nnc(-c3cccc(Cl)c3)o2)CC(c2cccc([N+](=O)[O-])c2)=NO1 (configuration not stated)	-	-	-	-	.	.
COC1=C(c2ccccc2)C(=O)c2ccccc2C1=O	-	-	-	-	-	.
COc1cccc(-n2nc(C#N)c(Cl)cc2=O)c1	-	-	-	-	106.7	-
Cn1c2ccccc2c(=O)c2c(=O)n(C3CCCCC3)c(-c3cccs3)nc21	-	-	-	-	97	-
Cn1c(Cc2nc(-c3cnccn3)no2)nnc1SCC(=O)Nc1ccccc1	-	-	-	-	-	.
Cc1ccc(C(=O)ONc2ccc(N=NC(=O)c3ccccc3O)cc2)cc1	-	-	-	-	103	-
COc1ccc(CCC(C)Nc2ccccc2F)cc1 (configuration not stated)	-	-	-	-	-	.
CCOC(=O)C1=C(Cc2ccc(C)cc2)C(=O)c2ccccc2C1=O	-	-	-	97	104	-
Cc1ccc(S(=O)(=O)N[C@@H](CC(C)C)C(=O)N2CCC(C(=O)N[C@@H](Cc3ccccc3)C(=O)O)CC2)cc1	-	-	-	-	.	.
CCOc1cc(NC(=S)NCC(C)C)c(OCC)cc1NC(=O)c1cccs1	-	-	-	-	100	100
Cc1cccc(C(=O)NNC(=O)c2cc3cc4ccccc4nc3s2)c1	-	-	-	-	103	-
COc1cc2c(cc1OC)C(c1ccccc1)N(C(=O)CCl)CC2 (configuration not stated)	-	-	-	-	111	117
Cc1nc(Nc2ccc(F)cc2)[nH]c(=O)c1CCC(C)C	-	-	-	-	104	107
O=C(NCc1ccccc1)c1cc(-c2ccncc2)nc2ccc(S(=O)(=O)N3CCOCC3)cc12	-	-	-	-	103	108
O=c1[nH]c(CSc2nc3ccccc3s2)nc2ccccc12	-	-	-	-	-	.
Cc1cccc(NC(=O)[C@@H]2CCCN2S(=O)(=O)c2ccc(Cl)cc2)c1	-	-	-	-	.	.
Nc1ccc(SC(F)(F)F)cc1C(=O)c1ccccc1	-	-	-	-	104	111
O=C(Nc1ccc(F)cc1)N1CCn2c(nc3ccccc32)C1	-	-	-	-	98.4	-
COc1cc(C)ccc1S(=O)(=O)N1CCN(C23CC4CC(CC(C4)C2)C3)CC1	-	-	-	-	105.1	-
COc1ccc(NC(=O)c2cc(-c3cc(C)cc(C)c3O)n[nH]2)cc1Cl	-	-	-	-	104	102
Cc1ccc(/C=N/NC(=O)CCCOc2ccc(Cl)cc2Cl)cc1	-	-	-	-	99.6	105.6
Cc1cc(C)c(C)c(S(=O)(=O)NCCCN2CCCC2=O)c1C	-	-	-	-	.	.
Cn1c(=O)c(-c2ccccc2[N+](=O)[O-])c(Cl)c2ccccc21	-	-	-	-	.	.
COc1cc(C(=O)Nc2ccc(S(=O)(=O)N3CCc4ccccc43)cc2)cc(OC)c1OC	-	-	-	-	-	.
